High-throughput results: PubChem, several laboratories
NR3A LBD binder = binders of NR3A ligand-binding domain, primary screen, biophysical, differential scanning fluorimetry, uHTS. Glutamate receptor ionotropic, NMDA 3A (GRIN3A) ligand-binding domain. NR3A LBD differential scanning fluorimetry, Tm shift; 0% = protein alone, 100% = glycine-bound protein. Tm shift relative to glycine control, % at 25 µM. 340,000 tested, 2.5% active;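 active = melting temperature shift of at least 10% of the positive control shift, at one fixed dose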
MPTP inh = mitochondrial permeability transition pore inhibitors, primary screen, biochemical, isolated mouse mitochondria, absorbance; Ca2+ swelling absorbance, 30 min; inhibition, % at 10 µM; 360,000 tested, 1.4% active; AID 602449, 2012;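 active = inhibition of 50% or more, scaled per plate between neutral and stimulator controls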;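 also: 0% = DMSO wells given calcium and 100% = 1 mM EGTA wells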
proCasp3 act = activators of human procaspase-3 D3A mutant, primary screen, biochemical, absorbance, PC-3 D3A mutant, single concentration. Caspase-3 (Homo sapiens), P42574. activation, % at 8.5 µM. 330,000 tested, 0.11% active. recombinant procaspase-3 D3A, Ac-DEVD-pNA absorbance 405 nm;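 active = activation above the mean of all tested compounds plus 3 SD, cut at about 21% in these data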;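 also: 0% = DMSO alone and 100% = DMSO wells spiked with extra 5 µM PC-3 D3A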
Target sequence (P42574 whole entry D9A/D28A/D175A): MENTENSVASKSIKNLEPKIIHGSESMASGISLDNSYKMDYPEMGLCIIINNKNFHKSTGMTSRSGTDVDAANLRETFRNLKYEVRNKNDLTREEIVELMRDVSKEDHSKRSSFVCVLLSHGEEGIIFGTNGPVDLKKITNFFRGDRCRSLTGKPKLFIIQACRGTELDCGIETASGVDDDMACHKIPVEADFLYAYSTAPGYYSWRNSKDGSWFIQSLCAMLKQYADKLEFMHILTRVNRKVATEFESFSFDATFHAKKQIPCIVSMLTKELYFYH
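Assay system – Procaspase-3 D3A mutant · Benchmarks – DMSO low control, extra-enzyme high control · Technique – 405 nm absorbance of p-nitroaniline, reads at 0 and 120 min · Doses – 8.5 µM nominal · Measure – % activation between DMSO and enzyme-spiked controls · Also added – Ac-DEVD-pNA chromogenic peptide substrate · Schedule – 1 h compound preincubation, 2 h substrate hydrolysis at 25 °C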
proCasp7 act = procaspase-7 activators, primary screen, counter-screen for procaspase-3 activator project, biochemical, absorbance, HTS, human; Caspase-7 (Homo sapiens), P55210; recombinant procaspase-7, Ac-DEVD-pNA absorbance 405 nm; D23A/D198A/D206A triple mutant, cannot self-cleave; scale: DMSO 0, 5 µM enzyme 100; activation, % at 8.5 µM; 330,000 tested, 0.093% active; AID 463210, 2010;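 active = percent activation above the screen-wide mean plus 3 SD, cut at about 25% in these data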
Target sequence (P55210 whole entry D23A/D198A/D206A): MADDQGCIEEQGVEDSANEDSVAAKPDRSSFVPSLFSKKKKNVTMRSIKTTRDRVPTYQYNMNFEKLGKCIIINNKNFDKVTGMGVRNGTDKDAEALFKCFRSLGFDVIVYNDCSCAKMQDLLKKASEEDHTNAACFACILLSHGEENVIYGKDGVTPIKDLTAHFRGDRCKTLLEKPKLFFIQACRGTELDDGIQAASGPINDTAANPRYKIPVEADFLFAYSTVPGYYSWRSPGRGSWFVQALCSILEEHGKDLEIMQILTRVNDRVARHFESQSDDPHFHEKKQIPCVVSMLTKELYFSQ
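buffer or medium = Zinc-free HEPES/NaCl buffer, pH 7.4 | material = Procaspase-7 triple mutant (PC-7 D3A) | input = 2 µM procaspase-7 mutant as dispensed | signal = Epi-absorbance of released pNA at 405 nm, two timepoints | timing = 1 h preincubation, 2 h reaction | replicates = singlicate compound testing | evaluation = % activation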
aDG glyco act = activators of alpha-DG glycosylation, primary screen, uHTS, Pro5-aDG cells, AlphaScreen. activation, % at 10 µM. 360,000 tested, 0.22% active. alpha-DG glycosylation AlphaScreen (IIH6); 0% Pro5, 100% B10-LARGE cell signal;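 active = activation of at least 8% versus controls, or a plate z-score of at least 8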;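 also: Pro5 are CHO cells carrying HIG-tagged alpha-DG that lacks glycosylation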
MPTP counter = fluorescence retest of MPTP screen hits in isolated mitochondria, single concentration; shares compounds with MPTP inh; membrane potential, Rhodamine 123 fluorescence; inhibition, % at 10 µM; 5,000 tested, 78% active; AID 624504, 2012; in the data active = inhibition above about 22%;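 also: 0% = DMSO vehicle and 100% = positive control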
MPTP swell DR = mitochondrial permeability transition pore inhibitors, dose response, biochemical, absorbance, uHTS hits. shares compounds with MPTP inh. isolated mitochondria swelling. IC50, µM. 780 tested, 58% active; in the data active = IC50 below about 20 µM
MPTP cs DR = fluorescent counter-screen in isolated mitochondria, dose response, counter-screen for MPTP inhibitor project, biochemical, fluorescence, uHTS hits; IC50, µM; shares compounds with MPTP inh; isolated mitochondria counterscreen, fluorescence read-out; 780 tested, 49% active; in the data active = IC50 below about 80 µM
The depositor's hits bear a star; x = no result given. This is a sample that favours compounds with a hit; in the whole collection about 3.7% have one here.

SMILES	NR3A LBD binder	MPTP inh	proCasp3 act	proCasp7 act	aDG glyco act	MPTP counter	others
CCN(C[C@H]1N[C@@](C)(C(=O)OC)[C@H]2C(=O)N(C)C(=O)[C@@H]12)S(=O)(=O)c1ccc(-c2ccccc2)cc1	-9.2	-1.7	5.4	21.8	0.2	x
O=C(Nc1ccc(N2CCOCC2)c(S(=O)(=O)Nc2ccccc2Cl)c1)c1ccc(F)cc1	4.0	3.5	6.2	-1.7	0.0	x
Cc1ccc2nc(N/C(=N/S(=O)(=O)c3ccc(F)cc3F)c3ccccc3)sc2c1	0.7	50.1*	13.7	-2.0	0.3	69.3*
CNC(=S)N(CCc1ccc(OC)c(OC)c1)C1CC(=O)N(c2ccccc2)C1=O (configuration not stated)	-2.4	3.5	-26.5	-25.8	-0.1	x
NS(=O)(=O)c1ccc(NC(=O)Nc2ccc(Cl)cc2)cc1	4.6	77.0*	-4.7	3.7	0.5	84.8*
Cc1cc(F)ccc1S(=O)(=O)N1CCCOC1CNC(=O)C(=O)NCCc1ccco1 (configuration not stated)	x	-1.1	x	x	0.2	x
OCC1(Cc2cccc(C(F)(F)F)c2)CCN(Cc2cc(F)cc(F)c2)CC1	-4.6	2.0	-5.4	5.8	3.2	x
Nc1nnc(CC(=O)N/N=C/c2cc([N+](=O)[O-])cc(Br)c2O)s1	17.6*	53.3*	-10.8	-1.9	0.5	-11.8
Nc1ncnc2c1ncn2[C@@H]1O[C@H](C(=O)N[C@H](CO)Cc2ccc(O)cc2)[C@@H](O)[C@H]1O	x	-1.0	x	x	-0.1	x
S=c1nc(-c2ccccn2)c(-c2ccccn2)n[nH]1	x	-2.2	x	x	-0.2	x
COc1ccc(NC(=S)NC(NC(=O)c2ccccc2Cl)C(Cl)(Cl)Cl)c([N+](=O)[O-])c1 (configuration not stated)	9.8	66.0*	3.4	0.2	0.1	66.1*
O=C(CC1NC(=O)NC1=O)Nc1ccc(Cl)cc1 (configuration not stated)	1.1	-0.3	6.3	11.3	-0.5	x
O=c1[nH]cnc2c1ncn2-c1ccc(Cl)cc1	-2.1	-1.3	x	x	0.1	x
CCOC(=O)c1c(C)[nH]c(C(=O)N/N=C\c2ccccc2Cl)c1C	-4.6	92.3*	16.5	-2.5	0.2	88.3*
CNC(=O)N(O)C1N(/N=C/c2ccc(SC)cc2)C(=S)SC1(C)C (configuration not stated)	-1.2	0.1	10.7	0.5	-0.1	x
O=[N+]([O-])c1cccc(/C=C/c2ccc3cccc(O)c3n2)c1	7.2	2.1	3.2	6.8	0.3	x
CC(=O)Oc1ccc2c(C)cc(=O)oc2c1	-1.0	0.5	-24.2	3.2	0.2	x
CC(O)CNCCCOc1cccc(Oc2ccccc2)c1 (configuration not stated)	-0.4	59.9*	7.4	-2.5	0.6	-7.2	MPTP swell DR=12.9*;MPTP cs DR=>80
Cc1ccc(C)c(Oc2cc(NC(=O)CCCn3nc(C)c([N+](=O)[O-])c3C)cc([N+](=O)[O-])c2)c1	16.1*	93.8*	0.6	-2.9	4.1	75.2*
CCN1C(=O)[C@H]2[C@@H](c3ccc(-c4ccccc4)cc3)N3CCCC[C@@]3(C(=O)OC)[C@H]2C1=O	0.6	1.4	-2.1	2.3	0.1	x
CC(NC(=O)CCSCc1ccccc1F)c1ccccc1 (configuration not stated)	-5.1	0.2	-6.7	-7.0	0.0	x
Cc1ccc(C)c(NC(=O)C(Sc2nc3ccc(C)cc3[nH]2)c2ccccc2)c1 (configuration not stated)	-2.7	84.5*	-3.5	-0.4	0.8	92.0*
Cc1ccc(S(=O)(=O)N/N=C/c2cc([N+](=O)[O-])ccc2O)cc1[N+](=O)[O-]	20.9*	72.0*	-26.6	-5.1	-0.3	60.4*
N#Cc1ccc(NC(=O)N2CCC(c3nc4c(nnn4Cc4cccc(Cl)c4)c(=O)[nH]3)CC2)cc1	4.2	55.6*	13.4	-2.1	1.4	28.1*
COC(=O)c1ccc(NS(=O)(=O)c2cc3c4c(c2)CCN4C(=O)CC3)cc1	-0.8	-2.9	1.4	5.0	0.0	x
SMILES	NR3A LBD binder	MPTP inh	proCasp3 act	proCasp7 act	aDG glyco act	MPTP counter	others
Brc1ccc2[nH]c3c(NCc4ccccn4)ncnc3c2c1	0.5	57.4*	5.7	1.3	0.1	71.6*
COc1cc(S(=O)(=O)Nc2ccc3nc(C)sc3c2)ccc1NC(C)=O	-1.2	68.4*	6.4	-7.2	-0.1	86.3*
CCC(NC(=O)Nc1nnc(C(F)(F)F)s1)(C(F)(F)F)C(F)(F)F	1.0	101.1*	4.9	2.8	-0.5	112.4*
COc1ccccc1C(=O)NC(=S)NNC(=O)c1sc2ccccc2c1Cl	-7.0	95.1*	-0.9	-8.0	0.4	-6.8
O=C(Nc1cc(C(F)(F)F)ccc1F)C1CCCCC1	-1.2	-1.5	-1.8	1.9	0.1	x
S=C(Nc1ccccc1)Nc1cccc(Br)c1	16.2*	90.2*	-0.2	-9.8	0.1	102.4*
CCc1cc2c(NCc3ccccc3)nc(C)nc2s1	-3.0	91.2*	8.1	0.3	0.4	64.6*
CCc1ccccc1NC(=O)CN1CCN(C(=O)CN2C(=O)NC3(CCCC3)C2=O)CC1	0.2	-0.3	9.0	-9.1	0.2	x
S=C(Nc1ccccc1)Nc1ccc(Br)cc1	4.2	94.9*	-0.2	5.3	0.6	88.2*
O=C(CN1C(=O)NC2(CCOc3ccccc32)C1=O)N1CCCCC1 (configuration not stated)	-15.3	1.5	-0.4	7.4	0.1	x
CC(=O)Nc1ccc(NC(=S)Nc2ccc(Br)cc2)cc1	8.8	97.8*	-14.4	-18.8	0.0	88.4*
CC(Sc1nnc2n1CCCCC2)C(=O)Nc1cccc(S(=O)(=O)N2CCOCC2)c1 (configuration not stated)	0.3	-0.8	x	x	-0.2	x
O=C(NCc1cccc(C(F)(F)F)c1)c1[nH]c(C(F)(F)F)nc1-c1ccccc1	x	50.8*	x	x	0.3	99.1*
